Source: PubChem (several laboratories)
The list is not random: actives were taken first. Their share in the collection is about 1.2%.
PMI act satM6P: human PMI activators, high substrate, primary screen, biochemical, fluorescence intensity, near-saturating mannose 6-phosphate; coupled PMI enzyme assay, resazurin fluorescence, 20 min; hits give high values; 1 = untreated enzyme, 0 = substrate-free blank; activation factor at 20 µM; Mannose-6-phosphate isomerase (Homo sapiens), P34949; AID 1216, 2008; 190,000 compounds, 0.34% hits;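 active = activation factor of 2 or more at 20 µM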
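Test system: human phosphomannose isomerase with PGI, G6PDH, diaphorase coupling enzymes; Amount: PMI at 15 ng/mL final; Reagent: Mannose-6-phosphate 1.0 mM (near-saturating) plus 0.22 mM NADP+; Timing: 20 min, room temperature; Technique: resorufin fluorescence at Ex 544/Em 590 nm; Dosing: 20 µM single dose.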
Diaph act CS: compounds boosting diaphorase resazurin reduction – biochemical, uHTS, resorufin fluorescence, counter-screen for diaphorase-coupled primary assays, primary screen. Diaphorase/resazurin coupled assay, 16 min; hits give high values; 1 = vehicle wells, 0 = NADH-free wells. activation factor at 20 µM. 190,000 compounds, 0.005% hits. AID 1229, 2008;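 active = diaphorase activity raised at least twofold by the compound at 20 µM; inactive = activation factor below 2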
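Measured by – red resorufin fluorescence at 544/590 nm excitation/emission · Test system – Clostridium kluyveri diaphorase, purified enzyme · Incubation – reaction time 16 min, room temperature · Buffer or medium – 50 mM HEPES pH 7.4 with 4.542 mM MgCl2, 0.005% Tween 20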
DTT redox prof: compounds producing H2O2 with reducing agent – biochemical, NIH compound library profiling, artefact control for MLSCN library redox annotation, primary screen | DTT-dependent redox cycling H2O2, phenol red/HRP absorbance; 100% = 100 µM peroxide control, 0% = buffer | activation, % at 10 µM | 200,000 compounds, 0.03% hits | AID 878, 2007;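 active = activation of at least 50% relative to the plate's high and low controls in the primary single-dose screen; inactive = activation below 50%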;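 note: compound incubated with DTT at 0.8 mM final as the reducing agent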
NCF1 inh: p47phox/p22phox peptide binding inhibitors, primary screen, biochemical, uHTS, NADPH oxidase regulatory subunit; fluorescence polarization, 2 h; inhibition, % at 24.7 µM; 220,000 compounds, 0.53% hits;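 active = inhibition above about 30%, limit read from the data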;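 note: 0% = p47phox with labelled peptide and 100% = labelled peptide alone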
Target sequence (P14598 whole entry, looked up): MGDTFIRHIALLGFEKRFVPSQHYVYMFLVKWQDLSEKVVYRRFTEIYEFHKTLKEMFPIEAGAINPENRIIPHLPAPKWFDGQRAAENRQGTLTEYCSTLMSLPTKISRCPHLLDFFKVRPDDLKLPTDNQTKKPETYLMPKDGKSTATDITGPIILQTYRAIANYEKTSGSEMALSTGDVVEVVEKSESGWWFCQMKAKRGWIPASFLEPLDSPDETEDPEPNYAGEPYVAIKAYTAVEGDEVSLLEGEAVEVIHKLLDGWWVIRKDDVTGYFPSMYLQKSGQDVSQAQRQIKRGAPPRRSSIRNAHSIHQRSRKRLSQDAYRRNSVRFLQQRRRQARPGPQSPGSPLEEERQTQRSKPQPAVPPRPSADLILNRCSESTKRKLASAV
HMGR II inh: inhibitors of E. faecalis class II HMGR, primary screen, biochemical, Enterococcus faecalis; HMG-CoA reductase (Enterococcus faecalis, mvaE); AID 1066, 2008; inhibition, % at 10 µM; purified E. faecalis HMGR, NADPH absorbance 340 nm kinetic; 190,000 compounds, 0.41% hits;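 active = inhibition above a set limit, the median over all tested compounds plus 3 SD, cut at about 9.5% in these data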;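 note: enzyme runs in reverse so mevalonate oxidation gives rising NADPH absorbance; 0% = complete reaction with DMSO and 100% = background rate lacking mevalonate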
PMI act: activators of human PMI, primary screen, biochemical, fluorescence intensity, near-Km mannose 6-phosphate. purified human PMI, coupled resazurin fluorescence, 20 min; hits give high values; 1 = vehicle control, 0 substrate-free wells. 190,000 compounds, 0.005% hits. activation factor at 20 µM;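 active = activation factor of 2 or more at 20 µM, relative to plate controls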
* hit, by the source's call; · = no result given.

SMILES | PMI act satM6P | Diaph act CS | DTT redox prof | NCF1 inh | HMGR II inh | PMI act
Cc1ccc(/C=C2/C(=O)NC(=O)N(CCc3ccc(F)cc3)C2=O)o1 | 1.1 | 0.9 | 0.7 | -86.5 | -4.1 | 1
Cc1c(C(c2ccc(Br)cc2)c2c(O)c3ccccc3oc2=O)c(=O)n(-c2ccccc2)n1C (stereo not drawn) | 1.1 | 0.8 | -0.3 | 52.6* | -5.2 | 1.1
CCOC(=O)c1c(C)[nH]c(C(=O)C(Cc2ccccc2)N(C)C)c1C (stereo not drawn) | 0.9 | 0.9 | -0.1 | -33.9 | 0.1 | 0.8
CCC(=NCCOc1ccc(Cl)cc1)c1c(O)n(C)c(=O)n(C)c1=O | 1 | 0.9 | 1.0 | -4.3 | -0.1 | 1
O=c1[nH]c(=O)n(Cc2ccco2)c(O)c1/C=N/N1CCCCC1 | 1.1 | 0.9 | 0.3 | -60.7 | -4.5 | 1.1
CC(Cc1ccccc1)NC(=O)Cc1ccc(N(C)C)cc1 (stereo not drawn) | 1 | 0.9 | 0.0 | 1.8 | 10.7* | 1
COc1ccc(C(=O)C2CCCN(Cc3cnc(C)s3)C2)cc1OC (stereo not drawn) | 0.9 | 0.8 | 0.0 | 3.8 | 0.3 | 0.9
O=C(c1cc(F)ccc1F)C1CCCN(CCCc2ccccc2)C1 (stereo not drawn) | 0.9 | 0.8 | 0.7 | -3.4 | 9.6* | 0.9
O=C1NC(=O)N(c2ccccc2)C(=O)/C1=C/c1coc2ccc(O)cc2c1=O | · | · | · | -36.8 | · | ·
Cc1ccc(-n2c(O)c(/C=N/c3ncc(Br)cc3Br)c(=O)[nH]c2=O)cc1 | 0.9 | 0.8 | -1.6 | 18.4 | 10.0* | 1
Cc1ccc(-c2nc(N3CCOCC3)s[n+]2-c2ccccc2)cc1 | 0.6 | 0.9 | -0.7 | 38.0* | 0.3 | 0.5
COc1ccc(C(=O)C2CCCN(Cc3cnc(C)s3)C2)c(OC)c1 (stereo not drawn) | 1 | 0.9 | -0.7 | 6.6 | 15.9* | 0.9
CC(Cc1ccccc1)NC(N)=O (stereo not drawn) | · | · | · | -8.9 | · | ·
Cn1c(O)c(C=NC2CCCCCC2)c(=O)[nH]c1=S | 1 | 1 | -0.7 | -4.1 | -4.7 | 0.9
O=S(=O)(c1ccccc1)N1CC1c1ccccc1 (stereo not drawn) | 1.1 | 1.1 | -0.3 | -1.7 | -0.7 | 1.1
c1ccc(-c2ccc(-c3n(-c4ccccn4)c4ccccc4[n+]3-c3ccccn3)cc2)cc1 | 1 | 0.8 | 0.3 | 34.2* | -4.3 | 1.2
CCOc1cccc(OCC)c2c(C)[n+](CC3CCCO3)c(C)c1-2 (stereo not drawn) | 2* | 0.7 | 1.4 | 15.9 | 1.1 | 1.6
COc1ccccc1N(CC(=O)NC1CCCCC1)C(=O)c1cnn(C(C)C)c1 | 0.9 | 0.9 | 0.4 | 33.1* | -3.7 | 0.9
COC(=O)C1=Nc2ccccc2/C1=C\c1c(O)n(C)c(=O)n(C)c1=O | · | · | · | -30.0 | · | ·
CN(C)c1nc(-c2ccccc2)[n+](C)s1 | 1 | 0.9 | -2.6 | -2.2 | -1.1 | 1.1
O=C(c1ccc(Cl)cc1)C1CCCN(Cc2cccc3ncccc23)C1 (stereo not drawn) | 0.9 | 0.7 | -1.2 | -9.3 | 0.1 | 0.8
Cn1c(O)c(C(=Nc2ccccc2)SCc2ccccc2Cl)c(=O)n(C)c1=O | · | · | · | -11.6 | · | ·
CS(=O)(=O)N1CCN(C(=N)N[N+](=O)[O-])CC1 | 1 | 1.1 | 0.3 | -5.2 | -2.6 | 1.1
COc1ccc(CN2C(=O)NC(=O)/C(=C\c3ccco3)C2=O)cc1 | 1.8 | 0.9 | 6.1 | -27.0 | 11.6* | 1.5
S=C1NC2(CCCCC2)NC12CCCCC2 | · | · | · | -2.3 | · | ·
SMILES | PMI act satM6P | Diaph act CS | DTT redox prof | NCF1 inh | HMGR II inh | PMI act
CCOC(=O)c1ccc(N2C(=O)CC(N3CC=C(c4ccc(F)cc4)CC3)C2=O)cc1 (stereo not drawn) | 2* | 1 | 1.3 | -52.6 | -3.5 | 1.6
CCN(CC)c1ccc(/C=C2\C(=O)NC(=O)N(CC3CCCO3)C2=O)cc1 (stereo not drawn) | 1 | 0.8 | -0.3 | -115.7 | -1.1 | 1
CSc1ccc(C(c2c(O)c3ccccc3oc2=O)c2c(C)n(C)n(-c3ccccc3)c2=O)cc1 (stereo not drawn) | 1 | 1 | -0.1 | -11.9 | -3.7 | 1
O=c1cccc2n1CC1CC2CN(S(=O)(=O)c2ccc(F)cc2)C1 (stereo not drawn) | 0.9 | 0.8 | -0.5 | -14.2 | -2.4 | 0.9
CCN(CC)c1ccc(/C=C2/C(=O)NC(=O)N(Cc3ccco3)C2=O)cc1 | 1.2 | 0.8 | -0.1 | 167.8* | -6.8 | 1.1
O=C(O)CCn1cc(C=C2C(=O)NC(=S)NC2=O)c(-c2cc3ccccc3oc2=O)n1 | 2.3* | 0.9 | -0.7 | -53.1 | 1.1 | 1.3
Cc1cccc(-n2c(O)c(C=Nc3ccc(Br)cn3)c(=O)[nH]c2=O)c1 | · | · | 0.2 | -1.5 | -1.3 | ·
O=C(c1cc(F)ccc1F)C1CCCN(Cc2cccc(Cl)c2)C1 (stereo not drawn) | 0.9 | 0.7 | -1.3 | -8.8 | -2.8 | 0.8
O=C(O)CCn1cc(C=C2C(=O)NC(=S)NC2=O)c(-c2ccccc2)n1 | 1.1 | 0.8 | -1.2 | -17.8 | -6.2 | 0.4
Clc1cccc(C2NCc3ccccc3-n3cccc32)c1 (stereo not drawn) | · | · | · | -3.0 | · | ·
O=C1NC(=O)N(CCc2ccc(F)cc2)C(=O)/C1=C/c1ccco1 | 2* | 0.9 | -0.4 | -37.9 | -1.5 | 1.6
Cn1c(O)c(/C=C2\N=c3ccccc3=C2CCNC(=S)NC2CC2)c(=O)n(C)c1=O | · | · | · | 38.7* | · | ·
CN(C)c1ccc(/C=C2/C(=O)NC(=O)N(Cc3ccco3)C2=O)cc1 | 1.3 | 0.9 | 0.4 | 77.6* | -6.4 | 1.1
CSC(=Nc1ccccc1)c1c(O)n(C)c(=O)n(C)c1=O | 2.2* | 0.9 | -0.2 | 9.8 | 0.8 | 1.7
C=C1N2CCC(CC2)C1(O)c1ccc(C)cc1 (stereo not drawn) | 2.1* | 0.9 | 0.2 | -2.9 | -4.1 | 1.6
O=C1CC(N2CC=C(c3ccc(F)cc3)CC2)C(=O)N1c1ccc(F)cc1 (stereo not drawn) | 1.1 | 0.8 | 1.9 | -10.1 | -5.6 | 1.1
Cc1ccc(N/N=C/c2c(O)n(-c3ccccc3)c(=O)[nH]c2=O)cc1 | 2.5* | 0.8 | 0.2 | 0.9 | -2.7 | 1.6
Cc1nn(Cc2c(Cl)cccc2Cl)c(Cl)c1C(=O)O | 1.1 | 1 | -0.6 | 11.1 | 5.7 | 1.1
